Test results taken from ChEMBL document CHEMBL1129943, “5-aminocoumarans: dual inhibitors of lipid peroxidation and dopamine release with protective effects against central nervous system trauma and ischemia” (J Med Chem, 1997).

What was measured:
Format in all cases: functional
Mus musculus [1] = species on record: Mus musculus; experiment: Peroral dose required to reduce by 50% the score of excitatory behavior induced by intrathecal injection of ferrous chloride in mice; conditions: central, read-out: ID50 (the source's name)
Outline: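 Male Slc:ICR mice, 5 weeks old, 10 per dose. Compound given orally 30 min before intrathecal 5 μL of 50 mM FeCl2 in saline (between L6 and S1). Vehicle was water, or 0.5% gum arabic suspension. Behaviour scored 0–5 (biting to death) from 15 min to 1 h. ID50 from three or four doses, relative to vehicle score.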

Rattus norvegicus [2] = species on record: Rattus norvegicus; experiment: Inhibition of lipid peroxidation by rat liver microsomes; parameters: concentration or dose not given beside the values; conditions: dose or concentration not given here
Outline: (§1)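 Rat liver microsomes (S-9), 0.3 mg protein in 40 mM Tris-malate pH 7.4. Peroxidation started with a 1:1 mix of FeCl2 (0.25 mM) and NADPH (3 mM), then 1 h at 37 °C. Compound in DMSO added before incubation, tested up to 1 μM final. Thiobarbituric acid method read-out. Activity relative to DMSO vehicle; IC50 from four concentrations by nonlinear regression, otherwise % inhibition at 1 μM.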

Rattus norvegicus [3] = species on record: Rattus norvegicus; experiment: Concentration required to reduce by 50% the amount of lipid peroxide formed in rat liver microsomes; outline: as §1
Mus musculus [4] = species on record: Mus musculus; experiment: Percentage increase of locomotor activity in mice
Mus musculus [5] = experiment: Locomotor activity was measured in mice after 1 hour administration of methamphetamine; parameters: unit not given here

| SMILES | ED50 (Mus musculus [1]) | inhibition (Rattus norvegicus [2]) | IC50 (Rattus norvegicus [3]) | Increase (Mus musculus [4]) | Locomotor activity (Mus musculus [5]) |
| --- | --- | --- | --- | --- | --- |
| CC(=O)Nc1c(C)c(C)c2c(c1C)CC(C)(C)O2 | > 100 mg/kg | -2% |  |  |  |
| Cc1c(C)c2c(c(C)c1Nc1ccccc1)CC(C)(C)O2 | > 50 mg/kg |  | 0.28 µM |  |  |
| Cc1c(C)c2c(c(C)c1NC=O)CC(C)(C)O2 | > 100 mg/kg | 0% |  |  |  |
| CCCc1ccc(C2c3c(C)c(N)c(C)c(C)c3OC2(C)C)cc1 (stereo unspecified) | > 50 mg/kg |  | 0.29 µM |  |  |
| Cc1c(C)c2c(c(C)c1N)CC(C)(Cn1ccnc1)O2 (stereo unspecified) | 25 mg/kg | 6% |  | 155.1% | 3950 |
| COC(=O)/C=C\C1(C)Cc2c(C)c(N)c(C)c(C)c2O1 (stereo unspecified) | > 100 mg/kg | 38% |  |  |  |
| Cc1c(C)c2c(c(C)c1Nc1cccnc1)CC(C)(C)O2 | > 50 mg/kg | 4% |  |  |  |
| Cc1c(C)c2c(c(C)c1N)CC(C)(CBr)O2 (stereo unspecified) | 16 mg/kg |  | 0.3 µM | 34.5% | 1115 |
| Cc1ccc(S(=O)(=O)Nc2c(C)c(C)c3c(c2C)CC(C)(C)O3)cc1 | > 100 mg/kg | 3% |  |  |  |
| CCCSCC1(C)Cc2c(C)c(N)c(C)c(C)c2O1 (stereo unspecified) | 24.6 mg/kg |  | 0.28 µM | 56.4% | 1540 |
| CCC(=O)Nc1c(C)c(C)c2c(c1C)CC(C)(C)O2 | > 100 mg/kg | 1% |  |  |  |
| Cc1cc2c(c(C)c1N)CC(C)(C)O2 | 16.3 mg/kg | 14% |  |  |  |
| CCNc1c(C)c(C)c2c(c1C)CC(C)(C)O2 | 38.9 mg/kg | 16% |  |  |  |
| Cc1c(C)c2c(c(C)c1N)CC(C)(CSc1ccc(F)cc1)O2 (stereo unspecified) | 17.9 mg/kg |  | 0.22 µM | 61.8% | 1625 |
| Cc1c(C)c2c(c(C)c1N)CC(C)(CSCCO)O2 (stereo unspecified) | > 50 mg/kg | 11% |  |  |  |
| Cc1c(C)c2c(c(C)c1N)CC(C)(CN1CCOCC1)O2 (stereo unspecified) | 19.2 mg/kg |  | 0.41 µM | 103.1% | 3209 |

| SMILES | ED50 (Mus musculus [1]) | inhibition (Rattus norvegicus [2]) | IC50 (Rattus norvegicus [3]) | Increase (Mus musculus [4]) | Locomotor activity (Mus musculus [5]) |
| --- | --- | --- | --- | --- | --- |
| Cc1c(C)c2c(c([N+](=O)[O-])c1N)CC(C)(C)O2 | > 100 mg/kg | 0% |  |  |  |
| Cc1c(N)c(C)c2c(c1CN1CCCCC1)OC(C)(C)C2 | > 50 mg/kg | 3% |  |  |  |
| Cc1c(C)c2c(c(C)c1N)C(c1ccc(C(C)C)cc1)C(C)(C)O2 (stereo unspecified) | > 50 mg/kg |  | 0.29 µM |  |  |
| Cc1c(N)c(C)c2c(c1CC(C)C)OC(C)(C)C2 | 13.3 mg/kg |  | 0.14 µM |  |  |
| Cc1c(C)c2c(c(C)c1N)CC(C)(CNCCc1ccccc1)O2 (stereo unspecified) | 14.2 mg/kg |  | 0.29 µM |  |  |
| Cc1c(C)c2c(c(C)c1N)CC(C)(CNc1ccccc1)O2 (stereo unspecified) | 15.7 mg/kg |  | 0.26 µM | 70.4% | 1812 |
| Cc1c(C)c2c(c(C)c1N)CC(C)(CNCCCCc1ccccc1)O2 (stereo unspecified) | 17 mg/kg |  | 0.08 µM |  |  |
| Cc1c(C)c2c(c(C)c1N)CC(C)(CSCc1ccccc1)O2 (stereo unspecified) | 32 mg/kg |  | 0.26 µM | 33.6% | 1099 |
| Cc1c(C)c2c(c(C)c1N)CC(C)(COCc1ccccc1)O2 (stereo unspecified) | 18.6 mg/kg |  | 0.28 µM | 64% | 1657 |
| Cc1c(N)cc2c(c1C)OC(C)(C)C2 | 24.4 mg/kg | 26% |  |  |  |
| Cc1c(C)c2c(c(C)c1N)CC(C)(CN1CCN(c3ccccc3)CC1)O2 (stereo unspecified) | 13.1 mg/kg |  | 0.07 µM | 47.3% | 1484 |
| Cc1c(C)c2c(c(C)c1N)C(c1ccccc1)C(C)(C)O2 (stereo unspecified) | 24.8 mg/kg |  | 0.29 µM | 77.3% | 1845 |
| Cc1c(C)c2c(c(C)c1Nc1ccc(Cl)cc1)CC(C)(C)O2 | > 50 mg/kg |  | 0.3 µM |  |  |
| CCCNc1c(C)c(C)c2c(c1C)CC(C)(C)O2 | 51.1 mg/kg | 24% |  |  |  |
| CNc1c(C)c(C)c2c(c1C)CC(C)(C)O2 | 16.6 mg/kg | 18% |  | 84.7% | 1229 |
| Cc1c(N)c(C)c2c(c1CN(C)C)OC(C)(C)C2 | > 50 mg/kg | 4% |  |  |  |
